Assay results collected from several papers.
Protocols differ between the studies behind these lines.
Target: Serine/threonine-protein kinase D2 (PRKD2, Homo sapiens, UniProt Q9BZL6)
Residues used in one study (Q9BZL6 1-878): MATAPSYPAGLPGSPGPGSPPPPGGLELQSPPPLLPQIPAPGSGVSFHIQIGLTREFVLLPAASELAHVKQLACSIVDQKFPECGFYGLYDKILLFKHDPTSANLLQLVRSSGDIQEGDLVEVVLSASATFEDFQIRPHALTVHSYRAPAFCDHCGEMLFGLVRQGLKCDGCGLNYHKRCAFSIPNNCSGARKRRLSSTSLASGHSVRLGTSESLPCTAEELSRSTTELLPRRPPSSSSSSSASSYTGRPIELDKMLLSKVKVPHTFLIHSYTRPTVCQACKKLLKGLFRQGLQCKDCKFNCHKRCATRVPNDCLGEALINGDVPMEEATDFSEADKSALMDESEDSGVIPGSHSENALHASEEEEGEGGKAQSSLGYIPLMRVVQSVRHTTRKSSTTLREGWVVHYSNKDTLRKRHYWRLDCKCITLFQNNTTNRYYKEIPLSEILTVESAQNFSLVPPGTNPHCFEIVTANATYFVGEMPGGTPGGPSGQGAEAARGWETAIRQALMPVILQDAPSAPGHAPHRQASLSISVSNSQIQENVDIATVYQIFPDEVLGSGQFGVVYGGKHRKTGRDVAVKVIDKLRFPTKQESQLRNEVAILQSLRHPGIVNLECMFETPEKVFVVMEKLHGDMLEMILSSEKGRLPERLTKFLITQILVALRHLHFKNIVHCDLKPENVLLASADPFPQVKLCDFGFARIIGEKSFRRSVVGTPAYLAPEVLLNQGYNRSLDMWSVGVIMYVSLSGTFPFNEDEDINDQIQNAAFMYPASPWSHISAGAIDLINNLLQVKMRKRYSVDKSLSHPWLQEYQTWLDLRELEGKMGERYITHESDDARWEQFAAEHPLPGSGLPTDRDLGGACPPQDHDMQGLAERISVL

`CCN(CC)CCNC(=O)c1c(C)[nH]c(/C=C2\C(=O)Nc3ccc(F)cc32)c1C` gave an inhibition of 88% (enzyme activity, inhibitor; 10 µM).
`CC(C)(C)c1nc(-c2cccc(NS(=O)(=O)c3c(F)cccc3F)c2F)c(-c2ccnc(N)n2)s1` gave a remaining activity of 30% (enzyme activity, inhibitor, radiometric; 1 µM).
With `N#CC1c2c([nH]c3c(Cl)c(Cl)ccc23)C(=O)NC12CCCCC2` (racemic) the ΔTm was 0.1 °C (thermal stability, DSF; 10 µM).
`COc1ccc(COc2ccc(Cc3cnc(N)nc3N)cc2OC)cc1` gave a remaining signal of 99.4% (cell-free assay; 0.5 µM).
`CN([C@@H]1CCc2c(CC(=O)O)c3ccccc3n2C1)S(=O)(=O)c1ccc(F)cc1` gave a remaining binding of 100% (cell-free assay, competition with immobilised ligand; 1 µM).
`Cn1cnc(Br)c1C1=CN(c2ncnc3[nH]cnc23)CCS1` gave an inhibition of 19.1% (enzyme activity, inhibitor, radiometric; 50 nM).
With `COc1cccc(CNC(=O)c2nc3scc(COCc4ccc(C(=O)O)cc4)c3c(=O)[nH]2)c1` the remaining binding was 100% (cell-free assay, competition with immobilised ligand; 1 µM).
`N#CCCc1ccc2c(c1)-c1[nH]c3ccc([N+](=O)[O-])cc3c1CC(=O)N2` has a remaining signal of 94.2% (cell-free assay; 0.5 µM).
`CC(=O)Nc1c(C(C)=O)c(=O)n(C)c2nc(-c3ccc(Cl)cc3Cl)c(-c3ccc(Cl)cc3)cc12` gave a remaining binding of 100% (cell-free assay, competition with immobilised ligand; 1 µM).
`CC(C)(O)[C@H]1CC[C@H](Nc2ccc3ncc(-c4cccc(C(F)(F)F)c4)n3n2)CC1` has a remaining activity of 92% (enzyme activity, inhibitor; 1 µM).
`CO[C@H]1CC[C@H](CNc2ccc(S(=O)(=O)NC(=O)c3ccc(N4CCN(CC5=C(c6ccc(Cl)cc6)CC(C)(C)CC5)CC4)cc3Oc3cnc4[nH]ccc4c3)cc2[N+](=O)[O-])CC1` has a remaining binding of 100% (cell-free assay, competition with immobilised ligand; 1 µM).
The inhibition of `CCOc1cc(-c2nncn2C)ccc1Nc1ncc2cc(C)nc(NCC(C)(C)C)c2n1` is reported as less than 15% (enzyme activity, inhibitor, FRET; 1 µM).
With `Cc1cnc(NC2CCOCC2)nc1-n1cnc(C(=O)NC(CN)c2cc(F)cc(Cl)c2)c1` (stereo not drawn) the remaining activity was 5% (enzyme activity, inhibitor, radiometric; 1 µM).
`Cn1c2c(c3ccc(Cl)c(Cl)c31)C(C#N)C(C)(C)NC2=O` (stereo not drawn) gave a ΔTm of 0.2 °C (thermal stability, DSF; 10 µM).
For `Cc1sc(C(=O)NC2COC2)cc1-n1cc(NC(=O)Nc2c(F)cccc2Cl)cn1`, the remaining activity was 95.7% (enzyme activity, inhibitor; 10 µM).
With `COc1cc(Cl)c(C(=O)N[C@@H](CN[C@H]2CC[C@@H](N)CC2)Cc2ccc(C#N)cc2)cc1-c1ccc(CN[C@H](C)c2ccc(C)cc2)o1` the remaining activity was 109% (enzyme activity, inhibitor; 1 µM).
With `Cc1ccc(Nc2nccc(N(C)c3ccc4c(C)n(C)nc4c3)n2)cc1S(N)(=O)=O` the inhibition was 15% (enzyme activity, inhibitor; 10 µM).
The remaining activity of `Cc1ccc(C(=O)Nc2ccc(CN3CCN(C)CC3)c(C(F)(F)F)c2)cc1C#Cc1cnc2cccnn12` is reported as 95% (enzyme activity, inhibitor; 23.5 nM).
The ΔTm of `Cn1c2c(c3ccc(Cl)c(Cl)c31)C(C#N)C1(CCNCC1)NC2=O` (racemic) is reported as 0.9 °C (thermal stability, DSF; 10 µM).
The inhibition of `Cn1cncc1C1=CN(c2ncnc3[nH]cnc23)CCS1` is reported as 93.1% (enzyme activity, inhibitor, radiometric; 2 µM).
The inhibition of `COc1cccc2c(NCc3ccccc3)nc(-n3c(N)nc4ccccc43)nc12` is reported as -4.3% (target engagement in cells, inhibitor, chemoproteomics; 20 mM).
`C[C@@]1(Cc2ccc(C#N)cc2)C(=O)N(c2cc(Cl)cc(Cl)c2)c2ncc(C(=O)NC3(c4nc(C5CCC5)no4)CC3)n21` has a remaining binding of 100% (cell-free assay, competition with immobilised ligand; 1 µM).
`Cn1c2c(Cl)c(Cl)ccc2c2cn[nH]c(=O)c21` has a ΔTm of 0.1 °C (thermal stability, DSF; 10 µM).
For `CNC(=O)c1cc(Oc2ccc(NC(=O)Nc3ccc(Cl)c(C(F)(F)F)c3)cc2)ccn1`, the inhibition was 15% (enzyme activity, inhibitor; 10 µM).
The remaining signal of `Cc1ccc(NC(=O)c2ccc(C)c(C(F)(F)F)c2)cc1C#Cc1nn(C2CCC(O)CC2)c2ncnc(N)c12` (stereo not drawn) is reported as 108% (cell-free assay; 10 µM).
The ΔTm of `CCN1CCC2(CC1)NC(=O)c1c(c3ccc(Cl)c(Cl)c3n1C)C2C#N` (racemic) is reported as 0.6 °C (thermal stability, DSF; 10 µM).
With `Cn1nc(C(=O)NCc2ccc(C(=O)O)cc2)cc1-c1ccc2[nH]ccc2c1` the remaining binding was 100% (cell-free assay, competition with immobilised ligand; 0.1 µM).
The remaining activity of `CCN(CC)c1ccc(C2=NNC(=O)CC2C)cc1[N+](=O)[O-]` (stereo not drawn) is reported as 106% (enzyme activity, inhibitor; 10 µM).
With `Cn1nc(C(F)(F)F)cc1-c1cnc(N2CCc3cc(S(=O)(=O)Nc4c(F)cc(Cl)cc4F)cc(N4CCCC4=O)c32)nc1` the remaining binding was 95% (cell-free assay, competition with immobilised ligand; 1 µM).
`O=C1NC(=O)c2cc(Nc3ccc(F)cc3)c(Nc3ccc(F)cc3)cc21` gave a remaining signal of 86.8% (cell-free assay; 0.5 µM).
`CCS(=O)(=O)c1cc2cc(C[C@@](O)(CC(C)(C)c3ccc(F)cc3C(N)=O)C(F)(F)F)[nH]c2cn1` gave a remaining binding of 89% (cell-free assay, competition with immobilised ligand; 1 µM).
With `CCCOc1ccc(OC)c(F)c1C(=O)c1ccc(C(=O)N[C@@H]2CNC[C@H]2NC(=O)c2ccc3[nH]ncc3c2)cc1` the remaining activity was 48% (enzyme activity, inhibitor; 10 µM).
With `COc1cc2ncnc(Nc3ccc(Oc4ccccc4)c(C)c3C)c2cc1OC` the inhibition was 2% (enzyme activity, inhibitor; 1 µM).
